In ChEMBL document CHEMBL1629545, “A morpholino oligomer targeting highly conserved internal ribosome entry site sequence is able to inhibit multiple species of picornavirus” (Antimicrob Agents Chemother, 2008):
Active and inactive are the calls of the source.

Key:
HeLa [1] = test: Cytotoxicity against human HeLa cells 10 uM after 24 hrs by MTS assay; format: cell-based
Summary of the method: (§1)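 HeLa cells at ~80% confluence, uninfected, exposed to 1–100 μM PPMO or water (mock) in serum-free DMEM-F-12 (1:1) for 24 h. MTS reagent was added for 4 h and absorbance read at 492 nm. Viability was expressed as percent of water-treated cells (set to 100%), averaged over 12 wells.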

HeLa [2] = test: Cytotoxicity against human HeLa cells at 10 uM by MTS assay; format: cell-based; summary of the method: as §1
Poliovirus 1 [3] = test: Antiviral activity against Human poliovirus type 1 infected in Human HeLa cell after 21 hrs post infection by plaque assay; format: functional, organism-based; details: Enterovirus C
Summary of the method: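 HeLa cells infected with cDNA-derived PV1 (MOI 0.1), then treated after infection with 2 to 100 μM PPMO. Supernatant virus was titrated by plaque assay on HeLa monolayers 21 h later: 1% agar overlay, 36 h at 37°C, formaldehyde fixation, crystal violet staining and plaque count. IC50 was taken from triplicate samples.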

HeLa [4] = test: Cytotoxicity against human HeLa cell after 21 hrs by MTS assay; format: functional, cell-based
Summary of the method: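 Uninfected HeLa cells were exposed to a range of PPMO concentrations for 21 h, then read by MTS assay (4 h, absorbance 492 nm) against water-mock cells set to 100%. CC50 was taken from the concentration–viability curve, and triplicate samples were averaged.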

Poliovirus 1 [5] = test: Antiviral activity against Human poliovirus type 1 infected in Human HeLa cell assessed as inhibition of translation at 10 uM by luciferase reporter gene assay; format: functional, organism-based
Summary of the method: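 HeLa cells were pretreated 4 h with 10 μM PPMO, then electroporated with 20 μg noncapped PV1-Luc replicon RNA (IRES-driven). They were kept in medium with 10 μM PPMO, with or without 2 mM guanidine HCl, at 37°C in 5% CO2. Luciferase in cell lysates was read at 1-h intervals after transfection. Two experiments were averaged.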

Poliovirus 1 [6] = test: Antiviral activity against Human poliovirus type 1 infected in Human HeLa cell assessed as inhibition of translation at 10 ug/ml by luciferase reporter gene assay; format: functional, organism-based
Summary of the method: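 In-cell translation control: HeLa cells electroporated with 20 μg PV1-Luc replicon RNA were placed in medium with 10 μg/ml puromycin at 37°C in 5% CO2. Luciferase in lysates was read by luminometer at hourly time points after transfection. Two experiments were averaged.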

Poliovirus 1 [7] = test: Antiviral activity against Human poliovirus type 1 infected in mouse assessed as viral titer in small intestine at 10 mg/kg, ip administered 1 hr post infection once daily for 5 days measured after 8 days by plaque assay; format: functional, organism-based; parameters: dose 10 mg/kg
Poliovirus 1 [8] = test: Antiviral activity against Human poliovirus type 1 infected in mouse assessed as viral titer in small intestine at 10 mg/kg, ip administered 1 hr post infection once daily for 5 days measured after 7 days by plaque assay; format: functional, organism-based; parameters: dose 10 mg/kg
Poliovirus 1 [9] = test: Antiviral activity against Human poliovirus type 1 infected in mouse assessed as viral titer in small intestine at 10 mg/kg, ip administered 1 hr post infection once daily for 5 days measured after 10 days by plaque assay; format: functional, organism-based; parameters: dose 10 mg/kg
Poliovirus 1 [10] = test: Antiviral activity against Human poliovirus type 1 infected in mouse assessed as viral titer in spinal cord at 10 mg/kg, ip administered 1 hr post infection once daily for 5 days measured after 8 days by plaque assay; format: functional, organism-based; parameters: dose 10 mg/kg
Poliovirus 1 [11] = test: Antiviral activity against Human poliovirus type 1 infected in mouse assessed as viral titer in spinal cord at 10 mg/kg, ip administered 1 hr post infection once daily for 5 days measured after 7 days by plaque assay; format: functional, organism-based; parameters: dose 10 mg/kg
Poliovirus 1 [12] = test: Antiviral activity against Human poliovirus type 1 infected in mouse assessed as viral titer in spinal cord at 10 mg/kg, ip administered 1 hr post infection once daily for 5 days measured after 10 days by plaque assay; format: functional, organism-based; parameters: dose 10 mg/kg
Poliovirus 1 [13] = test: Antiviral activity against Human poliovirus type 1 infected in mouse assessed as viral titer in brain 10 mg/kg, ip administered 1 hr post infection once daily for 5 days measured after 8 days by plaque assay; format: functional, organism-based; parameters: dose 10 mg/kg
Poliovirus 1 [14] = test: Antiviral activity against Human poliovirus type 1 infected in mouse assessed as viral titer in brain at 10 mg/kg, ip administered 1 hr post infection once daily for 5 days measured after 7 days by plaque assay; format: functional, organism-based; parameters: dose 10 mg/kg
Poliovirus 1 [15] = test: Antiviral activity against Human poliovirus type 1 infected in mouse assessed as viral titer in brain at 10 mg/kg, ip administered 1 hr post infection once daily for 5 days measured after 10 days by plaque assay; format: functional, organism-based; parameters: dose 10 mg/kg
Poliovirus 1 [16] = test: Antiviral activity against Human poliovirus type 1 infected in mouse assessed as protection from virus-induced paralytic symptom at 10 mg/kg, ip administered 1 hr post infection once daily for 5 days measured after 8 days by plaque assay; format: functional, organism-based; parameters: dose 10 mg/kg
Summary of the method: (§2)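 Poliovirus receptor transgenic (cPVR) mice, about 10 weeks old, were infected i.p. with 3 × 10^8 PFU wt PV1. They received 200 μg (~10 mg/kg) PPMO in 500 μl sterile PBS i.p., or PBS alone, at 1 h p.i. and then every 24 h ([…]; 6 mice per group). Mice were monitored daily for paralysis and death, and euthanized at near-total paralysis.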

Poliovirus 1 [17] = test: Antiviral activity against Human poliovirus type 1 infected in mouse assessed as protection from virus-induced paralytic symptom at 10 mg/kg, ip administered 1 hr post infection once daily for 5 days measured after 7 days by plaque assay; format: functional, organism-based; parameters: dose 10 mg/kg; summary of the method: as §2
Poliovirus 1 [18] = test: Antiviral activity against Human poliovirus type 1 infected in mouse assessed as protection from virus-induced paralytic symptom at 10 mg/kg, ip administered 1 hr post infection once daily for 5 days measured after 10 days by plaque assay; format: functional, organism-based; parameters: dose 10 mg/kg; summary of the method: as §2
Poliovirus 1 [19] = test: Antiviral activity against Human poliovirus type 1 infected in mouse assessed as protection from virus-induced death at 10 mg/kg, ip administered 1 hr post infection once daily for 5 days measured after 8 days by plaque assay; format: functional, organism-based; parameters: dose 10 mg/kg; summary of the method: as §2
Poliovirus 1 [20] = test: Antiviral activity against Human poliovirus type 1 infected in mouse assessed as protection from virus-induced death at 10 mg/kg, ip administered 1 hr post infection once daily for 5 days measured after 7 days by plaque assay; format: functional, organism-based; parameters: dose 10 mg/kg; summary of the method: as §2
Poliovirus 1 [21] = test: Antiviral activity against Human poliovirus type 1 infected in mouse assessed as protection from virus-induced death at 10 mg/kg, ip administered 1 hr post infection once daily for 5 days measured after 10 days by plaque assay; format: functional, organism-based; parameters: dose 10 mg/kg; summary of the method: as §2
Poliovirus 1 [22] = test: Antiviral activity against Human poliovirus type 1 infected in mouse assessed as viral titer in large intestine at 10 mg/kg, ip administered 1 hr post infection once daily for 5 days measured after 8 days by plaque assay; format: functional, organism-based; parameters: dose 10 mg/kg
Poliovirus 1 [23] = test: Antiviral activity against Human poliovirus type 1 infected in mouse assessed as viral titer in large intestine at 10 mg/kg, ip administered 1 hr post infection once daily for 5 days measured after 7 days by plaque assay; format: functional, organism-based; parameters: dose 10 mg/kg
Poliovirus 1 [24] = test: Antiviral activity against Human poliovirus type 1 infected in mouse assessed as viral titer in large intestine at 10 mg/kg, ip administered 1 hr post infection once daily for 5 days measured after 10 days by plaque assay; format: functional, organism-based; parameters: dose 10 mg/kg
Poliovirus 1 [25] = test: Antiviral activity against Human poliovirus type 1 infected in mouse assessed as viral titer in spleen at 10 mg/kg, ip administered 1 hr post infection once daily for 5 days measured after 8 days by plaque assay; format: functional, organism-based; parameters: dose 10 mg/kg
Poliovirus 1 [26] = test: Antiviral activity against Human poliovirus type 1 infected in mouse assessed as viral titer in spleen at 10 mg/kg, ip administered 1 hr post infection once daily for 5 days measured after 7 days by plaque assay; format: functional, organism-based; parameters: dose 10 mg/kg
Poliovirus 1 [27] = test: Antiviral activity against Human poliovirus type 1 infected in mouse assessed as viral titer in spleen at 10 mg/kg, ip administered 1 hr post infection once daily for 5 days measured after 10 days by plaque assay; format: functional, organism-based; parameters: dose 10 mg/kg
Poliovirus 1 [28] = test: Antiviral activity against Human poliovirus type 1 infected in mouse assessed as viral titer in muscle at 10 mg/kg, ip administered 1 hr post infection once daily for 5 days measured after 8 days by plaque assay; format: functional, organism-based; parameters: dose 10 mg/kg; details: Muscle tissue
Poliovirus 1 [29] = test: Antiviral activity against Human poliovirus type 1 infected in mouse assessed as viral titer in muscle at 10 mg/kg, ip administered 1 hr post infection once daily for 5 days measured after 7 days by plaque assay; format: functional, organism-based; parameters: dose 10 mg/kg; details: Muscle tissue
Poliovirus 1 [30] = test: Antiviral activity against Human poliovirus type 1 infected in mouse assessed as viral titer in muscle at 10 mg/kg, ip administered 1 hr post infection once daily for 5 days measured after 10 days by plaque assay; format: functional, organism-based; parameters: dose 10 mg/kg; details: Muscle tissue
Vero = test: Cytotoxicity against African green monkey Vero cells at 10 uM after 24 hrs by MTS assay; format: cell-based; details: chlorocebus sabaeus
SK-N-MC = test: Cytotoxicity against human SK-N-MC cell at 10 uM after 24 hrs by MTS assay; format: cell-based

Cc1cn([C@H]2CN(P(=O)(OC[C@@H]3CN(P(=O)(OC[C@@H]4CNC[C@H](n5cnc6c(=O)[nH]c(N)nc65)O4)N(C)C)C[C@H](n4cnc5c(N)ncnc54)O3)N(C)C)C[C@@H](COP(=O)(N(C)C)N3C[C@@H](COP(=O)(N(C)C)N4C[C@@H](COP(=O)(N(C)C)N5C[C@@H](COP(=O)(N(C)C)N6C[C@@H](COP(=O)(N(C)C)N7C[C@@H](COP(=O)(N(C)C)N8C[C@@H](COP(=O)(N(C)C)N9C[C@@H](COP(=O)(N(C)C)N%10C[C@@H](COP(=O)(N(C)C)N%11C[C@@H](COP(=O)(N(C)C)N%12C[C@@H](COP(=O)(N(C)C)N%13C[C@@H](COP(=O)(N(C)C)N%14C[C@@H](COP(=O)(N(C)C)N%15C[C@@H](COP(=O)(N(C)C)N%16C[C@@H](COP(=O)(N(C)C)N%17C[C@@H](COP(=O)(N(C)C)N%18C[C@@H](COP(=O)(N(C)C)N%19C[C@@H](COP(=O)(N(C)C)N%20C[C@@H](COP(=O)(N(C)C)N%21C[C@@H](COP(=O)(N(C)C)N%22CCN(C(=O)CCNC(=O)CCCCCNC(=O)[C@H](CCCNC(=N)N)NC(=O)CCCCCNC(=O)[C@H](CCCNC(=N)N)NC(=O)[C@H](CCCNC(=N)N)NC(=O)CCCCCNC(=O)[C@H](CCCNC(=N)N)NC(=O)[C@H](CCCNC(=N)N)NC(=O)CCCCCNC(=O)[C@H](CCCNC(=N)N)NC(=O)[C@H](CCCNC(=N)N)NC(=O)CCCCCNC(=O)[C@@H](N)CCCNC(=N)N)CC%22)O[C@@H](n%22cnc%23c(=O)[nH]c(N)nc%23%22)C%21)O[C@@H](n%21cnc%22c(N)ncnc%22%21)C%20)O[C@@H](n%20cnc%21c(N)ncnc%21%20)C%19)O[C@@H](n%19cnc%20c(N)ncnc%20%19)C%18)O[C@@H](n%18ccc(N)nc%18=O)C%17)O[C@@H](n%17cnc%18c(N)ncnc%18%17)C%16)O[C@@H](n%16ccc(N)nc%16=O)C%15)O[C@@H](n%15cnc%16c(=O)[nH]c(N)nc%16%15)C%14)O[C@@H](n%14cnc%15c(=O)[nH]c(N)nc%15%14)C%13)O[C@@H](n%13cnc%14c(N)ncnc%14%13)C%12)O[C@@H](n%12ccc(N)nc%12=O)C%11)O[C@@H](n%11cnc%12c(N)ncnc%12%11)C%10)O[C@@H](n%10ccc(N)nc%10=O)C9)O[C@@H](n9ccc(N)nc9=O)C8)O[C@@H](n8ccc(N)nc8=O)C7)O[C@@H](n7cnc8c(N)ncnc87)C6)O[C@@H](n6cnc7c(N)ncnc76)C5)O[C@@H](n5cnc6c(N)ncnc65)C4)O[C@@H](n4cnc5c(=O)[nH]c(N)nc54)C3)O2)c(=O)[nH]c1=O (some centres not stated)
active: Activity (Poliovirus 1 [5]) | Activity (Poliovirus 1 [7]) | Activity (Poliovirus 1 [8]) | Activity (Poliovirus 1 [9]) | Activity (Poliovirus 1 [10]) | Activity (Poliovirus 1 [11]) | Activity (Poliovirus 1 [12]) | Activity (Poliovirus 1 [13]) | Activity (Poliovirus 1 [14]) | Activity (Poliovirus 1 [15]) | Activity (Poliovirus 1 [16]) | Activity (Poliovirus 1 [17]) | Activity (Poliovirus 1 [18]) | Activity (Poliovirus 1 [19]) | Activity (Poliovirus 1 [20]) | Activity (Poliovirus 1 [21])
inactive: Activity (Poliovirus 1 [6]) | Activity (Poliovirus 1 [22]) | Activity (Poliovirus 1 [23]) | Activity (Poliovirus 1 [24]) | Activity (Poliovirus 1 [25]) | Activity (Poliovirus 1 [26]) | Activity (Poliovirus 1 [27]) | Activity (Poliovirus 1 [28]) | Activity (Poliovirus 1 [29]) | Activity (Poliovirus 1 [30])
Toxic: Activity (HeLa [1])
2 µM: IC50 (Poliovirus 1 [3])
52 µM: CC50 (HeLa [4])
Non-toxic: Activity (HeLa [2]) | Activity (Vero) | Activity (SK-N-MC)
